Bioassay records deposited in PubChem BioAssay by several laboratories.
The list is not random: actives were taken first. Their share in the collection is about 3.7%.
Redox H2O2 prof: compounds producing H2O2 with reducing agent – biochemical, NIH compound library profiling, artefact control for MLSCN library redox annotation, primary screen; AID 878; activation, % at 10 µM; DTT-dependent redox cycling H2O2, phenol red/HRP absorbance; 100% = 100 µM peroxide control, 0% = buffer; hit rate 0.03% among 200,000;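 active = activation of at least 50% relative to the plate's high and low controls in the primary single-dose screen; inactive = activation below 50%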;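 note: compound incubated with DTT at 0.8 mM final as the reducing agent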
ROMK primary: modulators of human ROMK potassium channel; P48048; Tet-inducible ROMK, thallium flux fluorescence; actives lie on both sides; B-score at 10 µM; hit rate 2% among 130,000;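 active = signal ratio slope over the read window, or its plate-corrected B-score, at least 3 SD from the plate mean, either direction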;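 note: B-score of the F/F0 ratio slope over 7 to 12 s after thallium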
Target sequence (P48048 whole entry, looked up): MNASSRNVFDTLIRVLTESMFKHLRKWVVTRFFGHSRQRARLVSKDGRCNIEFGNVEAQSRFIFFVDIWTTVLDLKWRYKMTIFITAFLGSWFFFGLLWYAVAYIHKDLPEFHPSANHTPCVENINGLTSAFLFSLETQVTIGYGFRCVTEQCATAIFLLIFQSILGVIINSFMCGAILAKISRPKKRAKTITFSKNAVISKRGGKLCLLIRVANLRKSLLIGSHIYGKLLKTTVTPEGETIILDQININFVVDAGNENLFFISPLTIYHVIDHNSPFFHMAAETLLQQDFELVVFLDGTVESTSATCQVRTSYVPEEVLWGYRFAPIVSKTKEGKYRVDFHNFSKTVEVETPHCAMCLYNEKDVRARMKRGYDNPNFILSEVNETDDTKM
MT stabilizer: microtubule stabilization, imaging screen; AID 2205; hit rate 0.83% among 200,000; HeLa tubulin immunostaining HCS, 24 h; share of cells brighter than vehicle mean+2SD; % tubulin-high responders, % at 10 µM;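 active = plate Z-score above 3 for both tubulin-high and condensed-nucleus cell shares, with cell loss under 80%, at 10 µM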;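 note: anti alpha tubulin signal scored within the nucleus-defined area of each cell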
b-catenin transl: modulators of beta-catenin nuclear translocation; AID 1665; nuclear translocation activity, % at 5 µM; HeLa beta-catenin nuclear translocation, immunofluorescence imaging; hit rate 0.3% among 190,000;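 active = nuclear translocation activity above 50% at 5 µM, with a well cell count of 50 or more; inconclusive = wells under 50 cells across six images, flagged as toxic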;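 note: per-cell ratio of nuclear to cytoplasmic median beta-catenin stain intensity; plate controls were DMSO negative control for no effect and GSK-3 inhibitor IX positive control for full effect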
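Test system: human HeLa cells, native beta-catenin. Compound dosing: 5 µM primary single dose, 0.1% DMSO, 0.02–20 µM confirmation series. Incubation: compound exposure 24 h at 37°C. Detection: beta-catenin immunostaining with DAPI counterstain, 20x imaging, 6 fields/well. Read-out basis: Nuclear/cytoplasmic beta-catenin signal ratio, % activation.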
KCC2 mod: modulates chloride dependent transport by human KCC2; AID 1456; Q9H2X9; hit rate 2.2% among 190,000; B-score of Tl+ flux slope (higher = more flux/activation; lower = inhibition) at 10 µM; KCC2 cells, thallium flux FluoZin-2 fluorescence;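 active = thallium flux slope and its plate-corrected score both differing from the plate sample mean at a set confidence after two filtering rounds, in either direction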;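 note: slope of fluorescence scaled to starting intensity during 10 to 20 s after thallium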
KCC2 sec1: KCC2 (human) modulation, secondary assay. shares compounds with KCC2 mod. HEK293-KCC2, thallium flux, FluoZin2 fluorescence; stronger effect = higher value. normalised thallium flux (F/F0 slope) at 10 µM. hit rate 15% among 3,700. AID 1713;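 active = thallium flux slope above the same plate's solvent-only control mean plus 3 SD; inconclusive = the two replicate wells disagree; inactive = no significant difference from solvent-only control wells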
KCC2 bumet counter: bumetanide-insensitive thallium flux in KCC2 cells with ouabain, counter-screen; shares compounds with KCC2 mod; HEK293-KCC2 + bumetanide/ouabain, thallium flux FluoZin2; stronger effect = higher value; normalized thallium flux at 10 µM; hit rate 49% among 3,700;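 active = thallium entry rate above the same plate's blocked-transporter control wells by more than 3 SD; inconclusive = the two repeat wells disagree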;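 note: raw slope of fluorescence over initial fluorescence between 10 and 20 s after thallium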
KCC2 secondary2: confirmation of human KCC2 transport modulators; shares compounds with KCC2 mod; HEK293-KCC2, thallium flux FluoZin2 fluorescence; actives lie on both sides; F/F0 rise rate, 10–20 s post-thallium; normalized thallium flux at 10 µM; hit rate 23% among 3,700;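 active = thallium flux slope more than 3 SD above or below the plate's solvent-only control mean, mostly below; inconclusive = the two repeat wells disagreed; inactive = no significant shift from solvent-only controls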;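 note: raw slope with 0.1% DMSO as baseline and bumetanide as block control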
HEK counter1: acts in parental HEK cells, KCC2 counter-screen | shares compounds with KCC2 mod | HEK293 parental cells, thallium flux FluoZin2, ouabain; baseline-ratio fluorescence slope, 10–20 s after thallium | thallium flux rate (normalised fluorescence) at 10 µM | hit rate 46% among 3,700 | AID 1716;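 active = thallium flux rate significantly above the same plate's solvent-only control wells, beyond their mean plus 3 SD; inconclusive = the two replicate wells gave conflicting results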
KCC2 ouabain: modulates human KCC2 on retest with ouabain; AID 1717; raw Tl+ flux slope (below DMSO = inhibition, above = activation) at 10 µM; shares compounds with KCC2 mod; HEK293-KCC2, thallium flux FluoZin2 fluorescence; bidirectional: low = inhibitor, high = activator; hit rate 48% among 3,700;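 active = thallium flux slope beyond 3 SD from same-plate DMSO control mean in most replicates, usually higher, sometimes lower; inconclusive = repeat tests gave conflicting results; inactive = no significant difference from controls in most replicates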;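 note: slope of initial-normalized fluorescence between seconds 10 and 20 after thallium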
HEK293 Tl flux2: counter-screen for KCC2 modulators: effect in parental HEK293 cells; shares compounds with KCC2 mod; thallium flux FluoZin-2 fluorescence slope; thallium flux slope at 10 µM; hit rate 33% among 3,700;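 active = thallium flux slope above the same plate's solvent-control mean plus 3 SD in both duplicate wells; inconclusive = duplicate wells that disagreed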;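 note: run without ouabain in cells lacking the KCC2 cotransporter; slope of fluorescence scaled to its starting value between 10 and 20 s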
Starred values were filed as active, the others as inactive; ? = inconclusive; . = no result given.

SMILES	Redox H2O2 prof	ROMK primary	MT stabilizer	b-catenin transl	KCC2 mod	KCC2 sec1	KCC2 bumet counter	KCC2 secondary2	HEK counter1	KCC2 ouabain	HEK293 Tl flux2
O=c1c(Cl)c(Cl)cnn1Cc1nnc(-c2ccc(Cl)cc2)o1	-1	-0.54	40	2	-0.95	.	.	.	.	.	.
Cc1ccc(Nc2nnc(SCC(=O)Nc3cccc(S(=O)(=O)NC4=NCCCCC4)c3)s2)c(C)c1	0	-1.4	5	0	1.3	0.0072	0.0048	0.03	0.0052*	0.017*	0.009
COc1cc(C)c(C)cc1S(=O)(=O)N1CCN(Cc2ccccc2)CC1	-3	-1.3	4	0	.	0.0054	0.005	0.025*	0.0067	?	0.011
Cc1ccc2c(c1)C(c1ccccc1)CC(=O)O2 (stereo not drawn)	.	.	.	0	-0.0029	.	.	.	.	.	.
CC1(C)C(=O)OC(/C=C\c2cccc([N+](=O)[O-])c2)C(C)(C)C1=O (stereo not drawn)	-3	0.34	4	1	0.13	.	.	.	.	.	.
COc1cc(/C=C2/C(=O)NN(c3cccc(F)c3)C2=O)ccc1OC(=O)c1ccco1	1	-0.77	5	2	-0.92	.	.	.	.	.	.
COc1cc(/C=N/Nc2nc(C)cc(=O)[nH]2)ccc1OC(=O)c1cccnc1	0	-0.029	2	-4	0.53	.	.	.	.	.	.
Cn1c(SCc2c(Cl)cccc2Cl)nnc1-c1cccs1	0	.	2	-2	-4.6*	0.0076	0.0039	0.027	?	?	0.0093
O=C(CN1C(=O)S/C(=C\c2ccc(F)cc2)C1=O)Nc1cccc(S(=O)(=O)NCc2ccco2)c1	-1	-0.67	6	2	-0.32	.	.	.	.	.	.
CCCc1cc(-c2n[nH]c(=S)n2-c2cccc(C)c2)cs1	-1	1.2	1	0	106*	0.022*	0.2*	0.04	0.058*	0.062*	0.017*
Fc1cccc(Cc2noc(CN3CCCCC3c3ccccn3)n2)c1 (stereo not drawn)	0	1.9	2	0	-0.74	.	.	.	.	.	.
COc1cccc(/C=N/N2C(=O)CSC2=S)c1O	1	0.39	7	-1	3.5*	0.013*	0.016*	0.033	0.01*	?	?
O=C(CCCc1nc2ccccc2s1)NCc1ccc(F)cc1	0	-1.2	1	.	-4*	0.014*	0.018*	0.034	0.012*	0.023	0.012*
CCCOc1cccc(-c2cc(C(=O)NN)c3ccccc3n2)c1	-1	-1	3	.	22*	0.0065	0.0044	0.029	0.0073	0.019	0.0096
COc1ccc(Cl)cc1C(=O)NNC(=O)C1COc2ccccc2O1 (stereo not drawn)	0	0.55	2	0	39*	0.0099	0.054*	0.033	0.017*	0.043*	0.012*
O=C(CCSCCc1ccccn1)Nc1ccc(Cc2ccncc2)cc1	0	-0.93	3	-1	-3.4*	0.0069	0.0044	?	0.0073	0.018	0.011
CCC(c1nnc(SCc2nc3ccccc3s2)n1Cc1ccccc1)N(C)C (stereo not drawn)	0	-1.6	5	-1	.	0.015	0.0046	?	0.0066	0.014	0.0099
Cc1cc(SCC(=O)c2cc(C)n(C)c2C)nc2ccccc12	0	0.45	7	0	0.22	.	.	.	.	.	.
O=c1c2cc(Br)ccc2[nH]c(=S)n1Cc1ccccn1	0	0.2	2	1	35*	?	0.071*	0.044*	0.046*	0.057*	0.021*
CN(CCO)c1cc(Sc2nc3ccccc3s2)c2nonc2c1[N+](=O)[O-]	1	.	4	.	.	0.006	0.015*	0.033	0.014*	?	0.017*
CCn1c(NN)nc2sc3c(c2c1=O)CCC3	0	0.23	2	.	6*	0.014*	0.019*	0.035	0.018*	0.03*	?
CC(C)(C)C(=O)/C(C#N)=C/c1cccs1	.	-0.78	.	1	-0.88	.	.	.	.	.	.
CC(C)COP(=O)(OCC(C)C)C(O)c1ccc(N(C)C)cc1 (stereo not drawn)	.	0.92	.	1	0.33	.	.	.	.	.	.
O=C(Nc1nnc(-c2ccc(Cl)cc2)o1)Nc1ccccc1Cl	-4	.	3	0	3.5*	0.0092	0.026*	0.035	?	0.026	?
Cn1cc(SCC(=O)N2CCOCC2)c2ccccc21	-1	.	3	1	-0.79	.	.	.	.	.	.
SMILES	Redox H2O2 prof	ROMK primary	MT stabilizer	b-catenin transl	KCC2 mod	KCC2 sec1	KCC2 bumet counter	KCC2 secondary2	HEK counter1	KCC2 ouabain	HEK293 Tl flux2
CCOC(=O)c1c(N2C(=O)Nc3cc(Cl)c(Cl)cc3N2O)sc2c1CCCCC2	14	.	3	.	-5.2*	0.0085	0.013*	0.029	0.0076	?	0.0099
CC1CCCCN1C(=S)NC(=O)c1cccs1 (stereo not drawn)	.	.	.	1	36*	0.022*	0.057*	0.039	0.034*	0.05*	0.016*
CC(=O)Nc1cccc(C(=O)/C=C/c2ccc(/C=C/C(=O)c3cccc(NC(C)=O)c3)cc2)c1	0	.	35	6	0.43	.	.	.	.	.	.
COC(=O)c1cnn(-c2ccc(Cl)cc2)c1/C=N/NC(N)=S	.	.	.	1	1.4	.	.	.	.	.	.
CCNC(=S)N=Nc1c(O)n(Cc2ccc(Cl)cc2)c2ccccc12	0	0.11	3	-2	14*	0.012*	0.071*	0.03	0.03*	0.041*	0.011*
O=C(O)COC(=O)C1C(c2ccccc2)C(C(=O)O)C1c1ccccc1 (stereo not drawn)	-1	1.2	2	0	-0.39	.	.	.	.	.	.
O=[N+]([O-])c1cc(C(F)(F)F)cc([N+](=O)[O-])c1N1CCCNCC1	0	-0.4	6	3	0.7	.	.	.	.	.	.
COc1ccc(C2=NO[C@@H]3[C@@H]4C[C@@H]([C@H]5C(=O)N(C)C(=O)[C@@H]45)[C@H]23)c(OC)c1	.	.	.	-5	-0.36	.	.	.	.	.	.
COc1ccc(OCc2nnc(SCc3ccc(C(=O)O)cc3)o2)cc1	0	0.49	2	0	0.3	.	.	.	.	.	.
COc1ccccc1NC(=S)N/N=C/c1ccc(O)cc1	0	0.63	4	0	-0.6	.	.	.	.	.	.
CCN(CC)C(=O)c1sc(NC(=O)Cc2cccs2)c(C#N)c1C	2	.	2	.	.	.	.	.	.	.	.
COc1ccc(C(=O)NC(=S)NCc2ccco2)cc1OC	2	.	1	-1	.	.	.	.	.	.	.
O=C(Nc1cccc(F)c1)c1ccc(CSc2ccccc2)o1	-1	-2.2	5	2	-2.7	.	.	.	.	.	.
